The values below come from ChEMBL document CHEMBL4261600 (Eur J Med Chem, 2018).

A value given as a limit tells only on which side of the number the result lay.

Series [1] addresses Serine/threonine-protein kinase 32B (Homo sapiens) (UniProt Q9NY57). Put plainly: Binding affinity to wild-type human full length YANK2 (M1 to S414 residues) expressed in bacterial expression system assessed as remaining unbound target protein level at 1000 nM by Kinomescan method relative to control. The procedure, abridged:
(§1)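 Profiled in a KINOMEscan binding panel with the inhibitor at a single concentration of 1 μM. Binding to each kinase was read out as percent of control, relative to a DMSO control. Strong binders were defined as those with a percent control value below 1.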

The target in the next series is CDK7/Cyclin H/MNAT1 (Homo sapiens, UniProt P50613). Kind of series: Inhibition of recombinant full length His-tagged human CDK7/cyclin H/MNAT1 expressed in baculovirus expression system.
Series [2] concerns the target Mitogen-activated protein kinase kinase kinase 10 (Homo sapiens) (UniProt Q02779). Put plainly: Binding affinity to wild-type human partial length MLK2 (V52 to W380 residues) expressed in bacterial expression system assessed as remaining unbound target protein level at 1000 nM by Kinomescan method relative to control. The procedure, abridged: (§2)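 KINOMEscan binding panel of 468 kinases/mutants. Inhibitor was tested at a single concentration of 1 μM. Binding is reported as percent of control, defined relative to a DMSO control.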

Series [3] in a line: AUC (0 to t) in Sprague-Dawley rat at 3 mg/kg, iv by LC-MS/MS analysis. It counts as ADME, organism-based. Particulars: in vivo. The procedure, abridged:
(§3)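 Non-compartmental PK. Male SD rats 190-210 g, mice and beagle dogs acclimatized one week, fasted 12 h with water, split into iv and po groups (mice 48, rats 6, dogs 6). iv 3/3/2 mg/kg (mice/rats/dogs); po 10/20/10 mg/kg; vehicle DMSO in 5% glucose water. Blood at 2 or 5 to 720 min; plasma protein-precipitated with methanol, caffeine internal standard, LC-MS/MS.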

Series [4] concerns the target Phosphatidylinositol 4,5-bisphosphate 3-kinase catalytic subunit delta isoform (Homo sapiens) (UniProt O00329). Put plainly: Binding affinity to wild-type human partial length PIK3CD (R108 to Q1044 residues) expressed in mammalian expression system assessed as remaining unbound target protein level at 1000 nM by Kinomescan method relative to control.
Series [5] deals with MAP kinase-interacting serine/threonine-protein kinase 2 (Homo sapiens) (UniProt Q9HBH9). Put plainly: Binding affinity to wild-type human partial length MKNK2 (G63 to S388 residues) expressed in mammalian expression system assessed as remaining unbound target protein level at 1000 nM by Kinomescan method relative to control.
The subject of series [6] is Phosphatidylinositol 4,5-bisphosphate 3-kinase catalytic subunit alpha isoform (Homo sapiens), P42336 [M1043I]. Kind of series: Binding affinity to human partial length PIK3CA M1043I mutant (R108 to N1068 residues) expressed in mammalian expression system assessed as remaining unbound target protein level at 1000 nM by Kinomescan method relative to control. The procedure, abridged: (§4)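 KINOMEscan competition-binding profiling across the panel of 468 kinases and mutants, with inhibitor tested at 1 μM. Binding is expressed as percent of control, with DMSO as the reference control.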

A short description of series [7]: AUC (0 to t) in beagle dog at 2 mg/kg, iv by LC-MS/MS analysis. It counts as ADME, organism-based, Canis lupus familiaris. Particulars: in vivo. An outline of the steps: as §3
The species named for another series is Homo sapiens. Kind of series: Selectivity ratio of IC50 for recombinant full length His-tagged human CDK8/CyclinC to IC50 for recombinant full length His-tagged human CDK9/CyclinT1.
Series [8] concerns Hepatocyte growth factor receptor (Homo sapiens), P08581 [M1250T]. Kind of series: Binding affinity to human partial length MET M1250T mutant (D1010 to S1367 residues) expressed in bacterial expression system assessed as remaining unbound target protein level at 1000 nM by Kinomescan method relative to control. An outline of the steps: as §4
The target of series [9] is cAMP-dependent protein kinase catalytic subunit PRKX (Homo sapiens) (UniProt P51817). Put plainly: Binding affinity to wild-type human partial length PRKX (M1 to F358 residues) expressed in bacterial expression system assessed as remaining unbound target protein level at 1000 nM by Kinomescan method relative to control.
Chain of cAMP-dependent protein kinase catalytic subunit PRKX (Homo sapiens) (P51817 whole entry, the tested form may be a part): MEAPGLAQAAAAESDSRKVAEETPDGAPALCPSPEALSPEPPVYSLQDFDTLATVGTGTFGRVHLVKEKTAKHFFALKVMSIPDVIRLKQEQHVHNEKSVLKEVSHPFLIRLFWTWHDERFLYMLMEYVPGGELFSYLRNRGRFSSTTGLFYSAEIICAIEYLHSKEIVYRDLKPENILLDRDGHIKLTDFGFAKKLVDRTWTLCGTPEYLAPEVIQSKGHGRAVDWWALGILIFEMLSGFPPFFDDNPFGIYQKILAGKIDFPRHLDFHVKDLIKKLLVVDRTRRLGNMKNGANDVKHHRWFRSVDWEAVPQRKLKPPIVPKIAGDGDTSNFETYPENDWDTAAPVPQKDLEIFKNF
Series [10] addresses Serine/threonine-protein kinase Sgk2 (Homo sapiens) (UniProt Q9HBY8). Kind of series: Binding affinity to wild-type human partial length SGK2 (L54 to C427 residues) expressed in mammalian expression system assessed as remaining unbound target protein level at 1000 nM by Kinomescan method relative to control.
For series [11], the target named is Ephrin type-A receptor 3 (Homo sapiens) (UniProt P29320). Put plainly: Binding affinity to wild-type human partial length EPHA3 (D604 to K889 residues) expressed in bacterial expression system assessed as remaining unbound target protein level at 1000 nM by Kinomescan method relative to control. The procedure, abridged: as §2
Series [12] has as its target Membrane-associated tyrosine- and threonine-specific cdc2-inhibitory kinase (Homo sapiens) (UniProt Q99640). Put plainly: Binding affinity to wild-type human partial length PKMYT1 (A88 to G366 residues) expressed in bacterial expression system assessed as remaining unbound target protein level at 1000 nM by Kinomescan method relative to control.
Series [13] concerns the target Myosin light chain kinase (Homo sapiens) (UniProt Q32MK0). Put plainly: Binding affinity to wild-type human partial length MLCK (D488 to K800 residues) expressed in bacterial expression system assessed as remaining unbound target protein level at 1000 nM by Kinomescan method relative to control.
The target in series [14] is cGMP-dependent protein kinase 2 (Homo sapiens) (UniProt Q13237). Kind of series: Binding affinity to wild-type human partial length PRKG2 (S422 to F762 residues) expressed in mammalian expression system assessed as remaining unbound target protein level at 1000 nM by Kinomescan method relative to control.
Series [15] has as its target Serine/threonine-protein kinase D1 (Homo sapiens) (UniProt Q15139). Put plainly: Binding affinity to wild-type human partial length PRKD1 (G551 to E870 residues) expressed in bacterial expression system assessed as remaining unbound target protein level at 1000 nM by Kinomescan method relative to control.
The target in series [16] is Ribosomal protein S6 kinase alpha-2 (Homo sapiens) (UniProt Q15349). Kind of series: Binding affinity to wild-type human partial length C-terminal RSK3 kinase domain 2 (V403 to K700 residues) expressed in bacterial expression system assessed as remaining unbound target protein level at 1000 nM by Kinomescan method relative to control. An outline of the steps:
as §1

For series [17], the target named is Macrophage colony-stimulating factor 1 receptor (Homo sapiens) (UniProt P07333). Kind of series: Binding affinity to wild-type human partial length CSF1R (I564 to S939 residues) expressed in bacterial expression system assessed as remaining unbound target protein level at 1000 nM by Kinomescan method relative to control.
In series [18] the target is Epidermal growth factor receptor (Homo sapiens) (UniProt P00533). Kind of series: Binding affinity to human partial length EGFR S752-I759del mutant expressed in bacterial expression system assessed as remaining unbound target protein level at 1000 nM by Kinomescan method relative to control. The procedure, abridged:
as §4

The subject of series [19] is Phosphatidylinositol 4,5-bisphosphate 3-kinase catalytic subunit alpha isoform (Homo sapiens), P42336 [I800L]. Kind of series: Binding affinity to human partial length PIK3CA I800L mutant (R108 to N1068 residues) expressed in mammalian expression system assessed as remaining unbound target protein level at 1000 nM by Kinomescan method relative to control. An outline of the steps: as §4

Chain of Serine/threonine-protein kinase 32B (Homo sapiens) (Q9NY57 whole entry, the tested form may be a part): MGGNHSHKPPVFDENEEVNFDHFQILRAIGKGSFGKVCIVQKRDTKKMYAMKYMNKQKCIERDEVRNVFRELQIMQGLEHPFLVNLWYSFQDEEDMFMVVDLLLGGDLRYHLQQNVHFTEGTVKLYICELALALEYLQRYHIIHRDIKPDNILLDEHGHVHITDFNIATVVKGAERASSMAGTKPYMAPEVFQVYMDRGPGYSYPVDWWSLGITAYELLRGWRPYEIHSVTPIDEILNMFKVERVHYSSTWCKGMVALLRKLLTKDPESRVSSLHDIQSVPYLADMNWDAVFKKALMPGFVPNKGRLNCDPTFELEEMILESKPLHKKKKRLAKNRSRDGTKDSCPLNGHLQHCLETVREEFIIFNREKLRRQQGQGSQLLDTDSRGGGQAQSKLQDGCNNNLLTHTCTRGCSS
Chain of Mitogen-activated protein kinase kinase kinase 10 (Homo sapiens) (Q02779 whole entry, looked up, the tested form may be a part): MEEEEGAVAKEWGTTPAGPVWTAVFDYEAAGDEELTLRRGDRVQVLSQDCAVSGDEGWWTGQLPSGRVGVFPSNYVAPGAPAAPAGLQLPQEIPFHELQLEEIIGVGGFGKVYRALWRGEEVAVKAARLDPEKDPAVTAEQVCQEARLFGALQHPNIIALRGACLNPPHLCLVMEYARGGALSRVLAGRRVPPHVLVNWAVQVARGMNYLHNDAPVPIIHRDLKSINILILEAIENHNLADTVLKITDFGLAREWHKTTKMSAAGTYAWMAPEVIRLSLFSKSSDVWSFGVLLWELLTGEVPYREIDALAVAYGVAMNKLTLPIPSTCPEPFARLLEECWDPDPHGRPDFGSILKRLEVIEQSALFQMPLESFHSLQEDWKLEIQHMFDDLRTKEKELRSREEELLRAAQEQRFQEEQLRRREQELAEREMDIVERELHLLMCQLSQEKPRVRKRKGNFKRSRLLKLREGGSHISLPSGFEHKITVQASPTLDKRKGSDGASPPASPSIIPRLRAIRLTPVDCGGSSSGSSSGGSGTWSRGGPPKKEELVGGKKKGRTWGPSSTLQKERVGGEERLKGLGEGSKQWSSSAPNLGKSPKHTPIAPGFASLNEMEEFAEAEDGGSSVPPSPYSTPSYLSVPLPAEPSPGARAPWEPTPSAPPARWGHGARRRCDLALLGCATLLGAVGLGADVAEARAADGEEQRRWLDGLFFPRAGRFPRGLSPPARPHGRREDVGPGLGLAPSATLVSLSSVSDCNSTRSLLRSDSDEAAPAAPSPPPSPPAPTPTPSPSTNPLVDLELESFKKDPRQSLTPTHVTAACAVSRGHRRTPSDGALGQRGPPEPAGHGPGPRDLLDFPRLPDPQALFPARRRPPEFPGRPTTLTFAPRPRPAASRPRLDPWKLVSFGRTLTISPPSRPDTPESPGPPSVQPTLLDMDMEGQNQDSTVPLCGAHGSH
Chain of Phosphatidylinositol 4,5-bisphosphate 3-kinase catalytic subunit alpha isoform (Homo sapiens), P42336 [I800L] (P42336 whole entry I800L, the tested form may be a part, canonical isoform): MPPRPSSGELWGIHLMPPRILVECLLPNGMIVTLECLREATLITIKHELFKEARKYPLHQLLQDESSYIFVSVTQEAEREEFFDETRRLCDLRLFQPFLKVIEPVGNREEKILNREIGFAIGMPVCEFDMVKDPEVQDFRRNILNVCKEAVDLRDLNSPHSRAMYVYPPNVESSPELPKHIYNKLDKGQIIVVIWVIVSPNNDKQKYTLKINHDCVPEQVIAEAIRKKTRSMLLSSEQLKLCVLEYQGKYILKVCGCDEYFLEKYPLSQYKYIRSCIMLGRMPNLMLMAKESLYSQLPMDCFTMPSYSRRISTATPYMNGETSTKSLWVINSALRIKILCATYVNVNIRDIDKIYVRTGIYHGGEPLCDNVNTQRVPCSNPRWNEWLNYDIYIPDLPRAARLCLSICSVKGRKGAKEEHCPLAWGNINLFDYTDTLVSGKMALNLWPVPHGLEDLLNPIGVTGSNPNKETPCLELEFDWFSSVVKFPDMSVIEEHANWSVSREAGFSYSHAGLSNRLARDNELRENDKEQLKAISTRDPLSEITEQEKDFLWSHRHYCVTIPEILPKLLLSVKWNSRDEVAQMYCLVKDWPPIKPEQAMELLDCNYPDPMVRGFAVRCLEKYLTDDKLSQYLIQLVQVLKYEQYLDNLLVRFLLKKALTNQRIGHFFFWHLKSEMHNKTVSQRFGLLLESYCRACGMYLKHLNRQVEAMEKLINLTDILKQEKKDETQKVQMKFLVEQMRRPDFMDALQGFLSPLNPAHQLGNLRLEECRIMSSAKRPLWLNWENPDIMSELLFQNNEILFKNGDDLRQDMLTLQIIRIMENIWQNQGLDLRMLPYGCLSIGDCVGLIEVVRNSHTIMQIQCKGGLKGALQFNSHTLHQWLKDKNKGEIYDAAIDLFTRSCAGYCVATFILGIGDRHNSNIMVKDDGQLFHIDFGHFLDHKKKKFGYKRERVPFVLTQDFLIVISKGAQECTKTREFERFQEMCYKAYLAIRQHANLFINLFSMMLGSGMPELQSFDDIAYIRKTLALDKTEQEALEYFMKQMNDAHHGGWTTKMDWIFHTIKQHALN
Chain of Myosin light chain kinase (Homo sapiens) (Q32MK0 whole entry, the tested form may be a part): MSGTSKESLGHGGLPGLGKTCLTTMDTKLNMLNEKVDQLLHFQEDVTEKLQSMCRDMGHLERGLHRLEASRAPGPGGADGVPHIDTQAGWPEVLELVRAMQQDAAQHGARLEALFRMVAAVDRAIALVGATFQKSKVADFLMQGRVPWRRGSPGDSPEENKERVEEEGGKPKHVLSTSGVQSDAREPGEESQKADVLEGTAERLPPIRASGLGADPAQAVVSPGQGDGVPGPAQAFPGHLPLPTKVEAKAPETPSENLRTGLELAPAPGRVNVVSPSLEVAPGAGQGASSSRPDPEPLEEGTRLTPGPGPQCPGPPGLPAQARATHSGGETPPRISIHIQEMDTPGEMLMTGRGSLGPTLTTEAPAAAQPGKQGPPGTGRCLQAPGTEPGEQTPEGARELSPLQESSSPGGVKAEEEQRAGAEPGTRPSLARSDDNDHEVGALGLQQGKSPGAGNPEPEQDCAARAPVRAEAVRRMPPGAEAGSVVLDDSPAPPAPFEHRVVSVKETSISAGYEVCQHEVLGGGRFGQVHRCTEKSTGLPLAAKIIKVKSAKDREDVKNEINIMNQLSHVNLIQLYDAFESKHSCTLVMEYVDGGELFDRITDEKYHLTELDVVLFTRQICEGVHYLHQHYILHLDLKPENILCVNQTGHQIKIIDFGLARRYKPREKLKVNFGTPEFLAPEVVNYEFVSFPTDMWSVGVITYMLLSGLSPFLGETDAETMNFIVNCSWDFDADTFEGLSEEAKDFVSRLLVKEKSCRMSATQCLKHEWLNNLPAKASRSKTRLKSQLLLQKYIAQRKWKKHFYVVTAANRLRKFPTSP
Chain of Ribosomal protein S6 kinase alpha-2 (Homo sapiens) (Q15349 whole entry, the tested form may be a part): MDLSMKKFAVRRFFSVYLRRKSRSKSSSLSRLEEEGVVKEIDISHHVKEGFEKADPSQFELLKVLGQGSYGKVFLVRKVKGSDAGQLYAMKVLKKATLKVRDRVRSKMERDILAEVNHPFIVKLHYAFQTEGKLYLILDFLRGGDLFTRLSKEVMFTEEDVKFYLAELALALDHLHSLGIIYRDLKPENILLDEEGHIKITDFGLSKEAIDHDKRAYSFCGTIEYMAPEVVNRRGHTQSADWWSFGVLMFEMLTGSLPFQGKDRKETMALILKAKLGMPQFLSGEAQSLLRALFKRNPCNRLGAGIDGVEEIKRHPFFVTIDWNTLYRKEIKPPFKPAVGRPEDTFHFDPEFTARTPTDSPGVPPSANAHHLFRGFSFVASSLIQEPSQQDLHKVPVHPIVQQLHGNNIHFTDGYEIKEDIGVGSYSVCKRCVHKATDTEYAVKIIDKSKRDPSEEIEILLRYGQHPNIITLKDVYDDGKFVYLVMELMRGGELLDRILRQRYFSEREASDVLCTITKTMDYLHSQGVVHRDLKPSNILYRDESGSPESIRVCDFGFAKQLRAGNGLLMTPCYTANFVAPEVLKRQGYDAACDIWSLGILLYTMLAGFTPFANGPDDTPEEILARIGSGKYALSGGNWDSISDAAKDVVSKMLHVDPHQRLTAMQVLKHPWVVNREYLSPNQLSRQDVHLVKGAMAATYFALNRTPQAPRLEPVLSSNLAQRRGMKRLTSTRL
Chain of Membrane-associated tyrosine- and threonine-specific cdc2-inhibitory kinase (Homo sapiens) (Q99640 whole entry, the tested form may be a part): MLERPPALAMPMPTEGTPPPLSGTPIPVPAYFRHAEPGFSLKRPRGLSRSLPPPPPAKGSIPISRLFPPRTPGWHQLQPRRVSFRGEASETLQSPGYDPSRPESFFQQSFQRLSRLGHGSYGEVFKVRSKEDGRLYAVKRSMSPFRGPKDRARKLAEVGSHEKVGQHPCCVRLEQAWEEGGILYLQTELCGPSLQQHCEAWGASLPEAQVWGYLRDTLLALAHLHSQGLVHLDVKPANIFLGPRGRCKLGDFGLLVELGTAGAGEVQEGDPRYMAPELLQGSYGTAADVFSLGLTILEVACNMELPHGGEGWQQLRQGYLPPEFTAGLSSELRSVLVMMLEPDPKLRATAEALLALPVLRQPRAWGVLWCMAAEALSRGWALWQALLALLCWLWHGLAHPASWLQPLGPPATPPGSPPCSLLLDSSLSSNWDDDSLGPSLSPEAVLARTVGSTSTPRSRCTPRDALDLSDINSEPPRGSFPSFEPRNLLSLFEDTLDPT

For the compound `COCCN[C@H]1CC[C@H](Nc2cc(-c3csc(NCC4(C#N)CCOCC4)n3)c(Cl)cn2)CC1`, the Activity was 100% in series [1]; 99% in series [2]; 85% in series [4]; 97% in series [5]; 95% in series [6]; 100% in series [8]. In addition, the Activity in series [9] was 91%; in [10] it was 89%; in series [11] it was 94%; in [12] it was 100%; in series [13] it was 100%; in series [14] it was 100%. Also, the Activity amounted to 48% in [15]; 92% in series [16]; 87% in series [17]; 87% in series [18]; 90% in series [19]. The IC50 on CDK7/Cyclin H/MNAT1 came out at 1.72 µM. Moreover, the exposure AUC(0-t) in series [3] worked out at 625 ng·h/mL; in series [7], 2010 ng·h/mL. In the series listed under Homo sapiens, the Ratio IC50 was more than 1000.

In general, IC50 refers to the concentration that gives 50% inhibition. What is called AUC(0-t) is the area under the concentration-time curve up to a stated or last time point.
